{"data": "Assay results gathered from unrelated publications", "target": "Mitogen-activated protein kinase kinase kinase 15 (MAP3K15, Homo sapiens, UniProt Q6ZN16)", "Sequence (Q6ZN16 1-1313, as in one of the studies)": "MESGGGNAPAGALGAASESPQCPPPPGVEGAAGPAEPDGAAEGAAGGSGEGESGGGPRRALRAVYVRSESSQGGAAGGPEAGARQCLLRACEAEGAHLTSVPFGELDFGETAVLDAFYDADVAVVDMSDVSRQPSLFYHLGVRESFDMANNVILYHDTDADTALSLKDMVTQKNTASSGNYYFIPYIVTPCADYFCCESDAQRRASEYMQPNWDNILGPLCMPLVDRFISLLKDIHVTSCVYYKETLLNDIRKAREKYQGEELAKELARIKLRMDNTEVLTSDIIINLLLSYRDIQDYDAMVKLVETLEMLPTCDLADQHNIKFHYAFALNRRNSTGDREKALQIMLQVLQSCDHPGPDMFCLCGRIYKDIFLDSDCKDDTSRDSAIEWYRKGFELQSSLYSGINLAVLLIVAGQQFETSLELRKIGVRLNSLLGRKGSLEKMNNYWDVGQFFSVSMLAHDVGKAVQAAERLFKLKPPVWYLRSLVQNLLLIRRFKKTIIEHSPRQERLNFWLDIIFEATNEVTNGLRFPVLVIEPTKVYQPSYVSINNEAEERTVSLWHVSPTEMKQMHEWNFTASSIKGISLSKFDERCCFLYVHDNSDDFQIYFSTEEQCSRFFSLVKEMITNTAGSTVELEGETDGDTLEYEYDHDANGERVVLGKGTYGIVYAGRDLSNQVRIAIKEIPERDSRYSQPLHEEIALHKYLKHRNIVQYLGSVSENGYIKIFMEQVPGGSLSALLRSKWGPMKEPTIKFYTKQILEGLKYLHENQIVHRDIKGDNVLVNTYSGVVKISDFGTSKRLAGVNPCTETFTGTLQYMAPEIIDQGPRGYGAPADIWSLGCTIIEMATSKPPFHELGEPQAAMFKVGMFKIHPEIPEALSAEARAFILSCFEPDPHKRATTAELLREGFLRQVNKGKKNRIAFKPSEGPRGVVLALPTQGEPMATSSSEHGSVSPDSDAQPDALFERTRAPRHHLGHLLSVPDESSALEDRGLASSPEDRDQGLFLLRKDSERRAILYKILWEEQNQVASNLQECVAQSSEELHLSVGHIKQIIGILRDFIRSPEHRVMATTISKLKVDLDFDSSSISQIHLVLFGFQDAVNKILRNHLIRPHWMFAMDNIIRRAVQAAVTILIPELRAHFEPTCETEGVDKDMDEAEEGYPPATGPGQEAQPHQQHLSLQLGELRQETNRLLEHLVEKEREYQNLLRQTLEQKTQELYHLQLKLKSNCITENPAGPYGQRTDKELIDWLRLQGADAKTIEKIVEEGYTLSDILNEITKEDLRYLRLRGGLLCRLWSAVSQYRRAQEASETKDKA", "note": "Compare with care: the assays were run in different laboratories."}
{"Structure (SMILES)": "CCCCN(CCCC)C(=O)CN1C[C@@H](c2cc(OC)c3c(c2)OCO3)[C@H](C(=O)O)[C@H]1CC(C)(C)CCC", "observed": "cell-free assay", "technique": "competition with immobilised ligand", "concentration": "1 µM", "remaining binding": "99%"}
{"Structure (SMILES)": "O=C(Nc1c[nH]nc1C(=O)NC1CCNCC1)c1cc(F)cc(F)c1", "observed": "binding", "technique": "competition with immobilised ligand", "concentration": "1 µM", "remaining binding": "100%"}
{"Structure (SMILES)": "Nc1ncc2c(n1)-c1c([nH]c3ccc(C#CC4CC4)cc13)CCCC2", "observed": "binding", "technique": "competition with immobilised ligand", "concentration": "1 µM", "remaining binding": "73%"}
{"Structure (SMILES)": "CNC(=O)[C@@H]1CC[C@@H](n2c(-c3ccc4cnccc4c3)nc3ccc(C(=O)NCc4cccc(C(N)=O)c4)cc32)C1", "observed": "binding", "technique": "competition with immobilised ligand", "concentration": "1 µM", "remaining binding": "99%"}
{"Structure (SMILES)": "O=C(c1ccc(Nc2nccc(-c3cc4ccccc4s3)n2)cc1)N1CCC(N2CCCC2)CC1", "observed": "binding", "technique": "competition with immobilised ligand", "concentration": "1 µM", "remaining binding": "96%"}
{"Structure (SMILES)": "CN(CCCC(F)(F)F)c1nccc(-c2cnn3ncccc23)n1", "observed": "binding", "concentration": "1 µM", "remaining binding": "100%"}
{"Structure (SMILES)": "O=C(NCCCN1CCOCC1)c1ccc(Nc2ncc(Cl)c(-c3ccc(Cl)s3)n2)cc1", "observed": "binding", "technique": "competition with immobilised ligand", "concentration": "1 µM", "remaining binding": "68%"}
{"Structure (SMILES)": "COc1ccnn2ncc(-c3ccnc(N(C)C)n3)c12", "observed": "binding", "concentration": "1 µM", "remaining binding": "100%"}
{"Structure (SMILES)": "C[C@@H](c1ccc(-n2cnc3c(N)ncnc32)cc1)N1CCc2nn(C)c(Cc3ccccc3)c2C1=O", "observed": "binding", "technique": "competition with immobilised ligand", "concentration": "0.1 µM", "remaining binding": "60%"}
{"Structure (SMILES)": "O=C(c1ccc(Nc2ncc(Cl)c(-c3cc4ccccc4s3)n2)cc1)N1CCC(N2CCCC2)CC1", "observed": "binding", "technique": "competition with immobilised ligand", "concentration": "1 µM", "remaining binding": "55%"}
{"Structure (SMILES)": "Cn1nc(C(F)(F)F)cc1-c1cnc(N2CCc3cc(S(=O)(=O)Nc4c(F)cc(Cl)cc4F)cc(N4CCCC4=O)c32)nc1", "observed": "cell-free assay", "technique": "competition with immobilised ligand", "concentration": "1 µM", "remaining binding": "81%"}
{"Structure (SMILES)": "N[C@H]1CCN(c2nccc(-c3cnn4ncccc34)n2)C1", "observed": "binding", "concentration": "1 µM", "remaining binding": "83%"}
{"Structure (SMILES)": "C[C@@]1(Cc2ccc(C#N)cc2)C(=O)N(c2cc(Cl)cc(Cl)c2)c2ncc(C(=O)NC3(c4nc(C5CCC5)no4)CC3)n21", "observed": "cell-free assay", "technique": "competition with immobilised ligand", "concentration": "1 µM", "remaining binding": "81%"}
{"Structure (SMILES)": "CN(c1nccc(-c2cnn3ncccc23)n1)C1CC1", "observed": "binding", "concentration": "1 µM", "remaining binding": "100%"}
{"Structure (SMILES)": "CN(C)C(=O)Cn1cc(-c2nc([C@@](C)(c3ccc(-c4cnc(N)nc4)cc3)C3CC3)no2)cn1", "observed": "cell-free assay", "technique": "competition with immobilised ligand", "concentration": "1 µM", "remaining binding": "99%"}
{"Structure (SMILES)": "Cc1cnn2ncc(-c3ccnc(N(C)C)n3)c2c1", "observed": "binding", "concentration": "1 µM", "remaining binding": "100%"}
{"Structure (SMILES)": "COc1ccc2c(c1)O[C@@H](c1ccc(OC)c(OC)c1)C[C@H]2NC(=O)C1(c2ccc3c(c2)OC(F)(F)O3)CC1", "observed": "cell-free assay", "technique": "competition with immobilised ligand", "concentration": "1 µM", "remaining binding": "88%"}
{"Structure (SMILES)": "COc1ncc2cc3ccccc3nc2c1C#N", "observed": "cell-free assay", "technique": "competition with immobilised ligand", "concentration": "5 µM", "remaining binding": "95%"}
{"Structure (SMILES)": "CC1=C(C#N)C(c2ccc3c(c2)c(NC(=O)c2ccccc2C)nn3C)C(C#N)=C(C)N1", "observed": "cell-free assay", "technique": "competition with immobilised ligand", "concentration": "1 µM", "remaining binding": "96%"}
{"Structure (SMILES)": "CN(C)c1nccc(-c2cnn3ncccc23)n1", "observed": "binding", "concentration": "1 µM", "remaining binding": "91%"}
